According to PMC3501683 (ACS medicinal chemistry letters, 2012):
“Also recorded” adds a separate entry of the source.

What was measured:
[1] = stability studies in bacterial culture medium; type: physicochemical; details: 48 h period
[2] = target: LasB (Pseudomonas aeruginosa, UniProt P14756); assay: LasB fluorescence assay based on a LasB-cleavable FRET peptide substrate; type: biochemical; details: for improvement in potency: relative to fragment hits 3 and 4; for less potent than 8a and 8b in the in vitro LasB assay: relative to 8a and 8b
Chain of LasB (P14756 198-498): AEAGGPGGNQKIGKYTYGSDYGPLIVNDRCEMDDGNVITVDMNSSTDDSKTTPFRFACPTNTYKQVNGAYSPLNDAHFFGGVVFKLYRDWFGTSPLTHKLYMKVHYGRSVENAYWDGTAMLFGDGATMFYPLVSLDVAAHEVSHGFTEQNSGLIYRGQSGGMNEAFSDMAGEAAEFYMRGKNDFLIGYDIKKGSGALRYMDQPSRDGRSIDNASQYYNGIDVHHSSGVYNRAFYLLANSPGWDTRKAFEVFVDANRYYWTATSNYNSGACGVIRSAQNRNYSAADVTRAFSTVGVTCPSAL

[3] = tested on: P. aeruginosa strain PA14; assay: swarming assay on swarm agar plates; type: cell-based, Pseudomonas aeruginosa; details: for effect on swarming: 25 μM, 16 h at 30 °C, versus DMSO-treated control; for swarming inhibition: data not shown
Outline: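 Test compound was added to the swarm agar at 25 μM, and P. aeruginosa PA14 was grown on these plates for 16 h at 30 °C. Swarm morphology was compared visually with plates containing DMSO as the vehicle control.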

[4] = target: secreted LasB (Pseudomonas aeruginosa, UniProt Q02RJ6); assay: bacterial P. aeruginosa elastase assays; type: cell-based
Chain of secreted LasB (Q02RJ6 198-498): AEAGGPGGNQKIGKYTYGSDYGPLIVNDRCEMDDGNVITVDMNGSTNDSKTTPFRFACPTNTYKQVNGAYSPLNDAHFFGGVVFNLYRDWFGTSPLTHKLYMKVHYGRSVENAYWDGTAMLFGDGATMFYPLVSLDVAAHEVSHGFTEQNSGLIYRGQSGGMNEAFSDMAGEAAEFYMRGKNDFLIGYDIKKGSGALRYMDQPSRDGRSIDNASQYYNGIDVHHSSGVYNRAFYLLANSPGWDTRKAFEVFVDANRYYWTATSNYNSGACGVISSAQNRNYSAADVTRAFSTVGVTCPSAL

Row | Compound | stability in bacterial culture medium [1] | improvement in potency [2] | effect on swarming [3] | antagonism in bacterial P. aeruginosa elastase assays (secreted LasB inhibition) [4] | less potent than 8a and 8b in the in vitro LasB assay [2] | swarming inhibition [3]
1 | Cc1c(O)c(=S)ccn1Cc1ccc(-c2ccccc2)cc1 [Compound 8b] | no detectable S-oxidation or decomposition | ~ 30 fold | almost completely abolished swarming | – | – | –
2 | O=C(Cc1cccc(F)c1)NO [Compound 2] | hydrolytic instability | – | – | no secreted LasB inhibition; also recorded: no antagonism | ~ 5 fold | no swarming inhibition
3 | O=C(Cc1ccccc1)NO [Compound 1] | hydrolytic instability | – | – | no secreted LasB inhibition; also recorded: no antagonism | ~ 5 fold | no swarming inhibition
4 | Cc1c(O)c(=S)ccn1Cc1ccc(-c2ccc(F)c(F)c2)cc1 [Compound 8a] | no detectable S-oxidation or decomposition | ~ 30 fold | almost completely abolished swarming | – | – | –
